The term inhibition denotes the share of the control response that was lost under treatment. As usually defined, the IC50 is the concentration needed to halve the response being measured.

Where a name gives a salt, the structure may show the parent alone. Calls of active or inactive are those of the source. No cut-off for these calls is given here.

These results are taken from ChEMBL document CHEMBL1157684, “2-Thienyl-4-furyl-6-aryl pyridine derivatives: synthesis, topoisomerase I and II inhibitory activity, cytotoxicity, and structure-activity relationship study” (Bioorg Med Chem, 2010).

Assay [1] deals with T1, DNA topoisomerase 1 (Homo sapiens) (UniProt P11387).
T1 sequence (whole entry): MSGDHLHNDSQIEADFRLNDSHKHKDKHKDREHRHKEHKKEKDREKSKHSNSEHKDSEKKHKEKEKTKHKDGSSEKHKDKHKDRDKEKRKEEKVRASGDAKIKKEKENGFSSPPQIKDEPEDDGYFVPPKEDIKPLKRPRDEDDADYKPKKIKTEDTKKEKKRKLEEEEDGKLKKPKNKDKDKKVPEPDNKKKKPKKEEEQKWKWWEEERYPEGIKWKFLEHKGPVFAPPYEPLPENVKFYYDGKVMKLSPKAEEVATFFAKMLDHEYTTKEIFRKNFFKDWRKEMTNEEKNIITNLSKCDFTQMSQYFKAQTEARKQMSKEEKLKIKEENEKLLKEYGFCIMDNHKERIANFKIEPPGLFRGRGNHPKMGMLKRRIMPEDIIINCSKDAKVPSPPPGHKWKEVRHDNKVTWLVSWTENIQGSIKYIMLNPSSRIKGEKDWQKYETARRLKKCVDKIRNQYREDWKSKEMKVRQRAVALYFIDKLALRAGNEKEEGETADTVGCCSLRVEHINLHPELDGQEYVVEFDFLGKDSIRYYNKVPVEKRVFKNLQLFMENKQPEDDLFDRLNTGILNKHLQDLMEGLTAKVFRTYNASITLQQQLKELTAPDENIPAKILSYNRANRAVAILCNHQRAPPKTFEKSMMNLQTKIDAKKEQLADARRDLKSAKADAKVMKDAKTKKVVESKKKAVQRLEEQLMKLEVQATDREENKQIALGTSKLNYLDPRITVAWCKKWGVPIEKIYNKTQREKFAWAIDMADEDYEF
The experiment in a line: Inhibition of human recombinant DNA topoisomerase 1-mediated relaxation of supercoiled pBR322 DNA at 100 uM after 30 mins by agarose gel electrophoresis. The method, boiled down:
(§1)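 Recombinant human topo I (0.4 units) with 100 ng supercoiled pBR322, 30 min at 37 °C in 10 mM Tris–HCl pH 7.9, 150 mM NaCl, 0.1% BSA, 1 mM spermidine, 5% glycerol. Compounds from 20 mM DMSO stock. Products run on 1% agarose in TAE, 15 V for 7 h, ethidium-stained, bands quantified under UV.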

The target in assay [2] is T1, DNA topoisomerase 1 (Homo sapiens). The experiment in a line: Inhibition of human recombinant DNA topoisomerase 1-mediated relaxation of supercoiled pBR322 DNA at 20 uM after 30 mins by agarose gel electrophoresis. The method in brief:
as §1

Assay [3] concerns the target DNA topoisomerase 2-alpha (Homo sapiens) (UniProt P11388). The experiment in a line: Inhibition of human DNA topoisomerase 2alpha-mediated relaxation of supercoiled pBR322 DNA at 100 uM after 30 mins by agarose gel electrophoresis. The method in brief:
(§2)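 Human topo IIα (1 unit) with 200 ng supercoiled pBR322, 30 min at 30 °C in 10 mM Tris–HCl pH 7.9, 50 mM NaCl, 50 mM KCl, 5 mM MgCl2, 1 mM EDTA, 1 mM ATP plus BSA. Products run on 1% agarose in TAE at 25 V for 4 h, ethidium-stained, supercoiled DNA quantified under UV.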

For assay [4] the target is unchanged. The experiment in a line: Inhibition of human DNA topoisomerase 2alpha-mediated relaxation of supercoiled pBR322 DNA at 20 uM after 30 mins by agarose gel electrophoresis. The method, boiled down: as §2
Assay [5] deals with MCF7. The experiment in a line: Cytotoxicity against human MCF7 cells after 4 days by ELISA reader assay. Type of assay: functional, cell-based. The following applies: MCF7, 96 h. The method in brief:
(§3)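 Cells grown per supplier, seeded at 2–4 × 10⁴ per well, left overnight in medium with 10% FBS at 37 °C under 5% CO₂, then exposed to compounds. WST (cell counting kit-8) reagent added for a further 4 h, absorbance read at 450 nm. IC50 from four-parameter logistic fit; mean ± S.D. of three experiments, each in triplicate.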

Assay [6] has as its system DU-145. The experiment in a line: Cytotoxicity against human DU145 cells after 4 days by ELISA reader assay. The assay is classed as functional, cell-based. The note with it: DU-145, 96 h. The method, boiled down:
as §3

The test system of assay [7] is HCT-15. The experiment in a line: Cytotoxicity against human HCT15 cells after 4 days by ELISA reader assay. Type of assay: functional, cell-based. The following applies: HCT-15, 96 h. The method in brief: as §3
Assay [8] concerns K562. The experiment in a line: Cytotoxicity against human K562 cells after 4 days by ELISA reader assay. The assay is classed as functional, cell-based. The note with it: K562, 96 h. The method, boiled down: as §3
In assay [9] the test system is HeLa. The experiment in a line: Cytotoxicity against human HeLa cells after 4 days by ELISA reader assay. Type of assay: functional, cell-based. The following applies: 96 h. The method in brief:
as §3

Sequence of DNA topoisomerase 2-alpha (Homo sapiens) (P11388 whole entry): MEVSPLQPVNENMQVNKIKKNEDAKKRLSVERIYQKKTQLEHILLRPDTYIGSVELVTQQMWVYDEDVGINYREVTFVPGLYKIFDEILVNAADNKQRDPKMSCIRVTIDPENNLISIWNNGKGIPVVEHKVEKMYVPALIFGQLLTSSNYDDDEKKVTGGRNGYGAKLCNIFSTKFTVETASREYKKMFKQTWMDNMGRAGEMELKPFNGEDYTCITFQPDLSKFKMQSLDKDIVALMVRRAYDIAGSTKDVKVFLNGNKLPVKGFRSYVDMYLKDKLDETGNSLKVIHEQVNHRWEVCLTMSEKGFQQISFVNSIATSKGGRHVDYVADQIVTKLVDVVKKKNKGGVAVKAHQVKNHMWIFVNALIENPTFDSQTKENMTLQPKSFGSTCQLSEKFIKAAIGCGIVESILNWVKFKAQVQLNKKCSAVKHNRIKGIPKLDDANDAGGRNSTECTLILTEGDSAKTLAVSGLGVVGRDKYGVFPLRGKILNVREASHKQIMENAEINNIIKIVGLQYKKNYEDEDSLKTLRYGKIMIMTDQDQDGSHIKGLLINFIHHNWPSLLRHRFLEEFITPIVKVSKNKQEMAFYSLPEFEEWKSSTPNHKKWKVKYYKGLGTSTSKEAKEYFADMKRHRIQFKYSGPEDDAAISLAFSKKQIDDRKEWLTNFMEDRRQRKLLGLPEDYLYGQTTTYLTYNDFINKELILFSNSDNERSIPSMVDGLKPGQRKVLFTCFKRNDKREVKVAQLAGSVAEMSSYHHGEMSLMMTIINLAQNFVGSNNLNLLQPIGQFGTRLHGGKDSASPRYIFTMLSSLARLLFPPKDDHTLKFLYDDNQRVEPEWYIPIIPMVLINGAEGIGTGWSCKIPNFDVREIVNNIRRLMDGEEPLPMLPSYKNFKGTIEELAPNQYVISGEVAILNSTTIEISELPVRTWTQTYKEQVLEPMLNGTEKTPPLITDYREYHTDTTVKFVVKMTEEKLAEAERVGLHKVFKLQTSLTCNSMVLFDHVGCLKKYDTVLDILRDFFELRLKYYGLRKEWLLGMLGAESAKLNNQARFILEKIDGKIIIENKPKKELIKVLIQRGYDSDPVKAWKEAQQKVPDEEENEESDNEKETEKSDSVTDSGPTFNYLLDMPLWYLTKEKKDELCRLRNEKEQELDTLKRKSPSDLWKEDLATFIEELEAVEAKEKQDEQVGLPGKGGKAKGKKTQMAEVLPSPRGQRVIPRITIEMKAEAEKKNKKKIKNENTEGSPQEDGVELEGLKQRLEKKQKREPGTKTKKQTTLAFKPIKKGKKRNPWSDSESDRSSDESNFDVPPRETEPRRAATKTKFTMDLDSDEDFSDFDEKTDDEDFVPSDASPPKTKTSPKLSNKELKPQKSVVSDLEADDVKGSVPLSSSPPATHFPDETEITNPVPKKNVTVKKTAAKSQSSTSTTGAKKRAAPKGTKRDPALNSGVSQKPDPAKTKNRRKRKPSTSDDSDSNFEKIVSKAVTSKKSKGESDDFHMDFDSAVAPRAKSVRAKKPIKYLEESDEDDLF

Take `Clc1ccc(-c2cc(-c3ccoc3)cc(-c3ccccn3)n2)s1`: the inhibition in assay [1] stood at 3.1%; in assay [3] it was 49.6%; in assay [4] it was 38.9%. The inhibition result in assay [2] was “inactive”. The IC50 in [5] came to 3.36 µM; in assay [6], 20.5 µM; in assay [7] it was 1.27 µM; in [8], 20 µM; in assay [9], 21.6 µM.

On to `Cc1ccsc1-c1cc(-c2ccoc2)cc(-c2ccco2)n1`, for which the inhibition in assay [1] was 5.4%; in [3] it was 59.9%; in assay [4], 36.4%. In addition, the inhibition entry in assay [2] is “inactive”. Moreover, the IC50 was 18.2 µM in assay [5]; 30.4 µM in assay [6]; 0.64 µM in assay [7]; 23.3 µM in assay [8]; 30.5 µM in [9].

In the case of `Cc1ccc(-c2cc(-c3ccc(Cl)o3)cc(-c3ccc(Cl)s3)n2)cc1`, the figures for the inhibition in assay [1], in [3] and in assay [4] were 14.2%, 58.6% and 41.1%, respectively. Moreover, the inhibition entry in [2] is “inactive”. Further, the concentration for half-maximal inhibition (IC50) in [5] is 3.04 µM; in [6], greater than 50 µM; in assay [7], greater than 50 µM; in [8], 21.4 µM; in assay [9], greater than 50 µM.

`Cc1ccsc1-c1cc(-c2ccc(Cl)o2)cc(-c2cccc(Cl)c2)n1`: the inhibition in assay [1] came to 5.9%; in [3] it was 51.5%; in assay [4], 35.7%. Further, in assay [2], the inhibition entry is “inactive”. Also, the 50% inhibitory concentration (IC50) worked out at 18.8 µM in [5]; 20.5 µM in assay [6]; 26.4 µM in [7]; 13.4 µM in assay [8]; 24.8 µM in [9].

Compound `COc1cc([C@@H]2c3cc4c(cc3[C@@H](O[C@@H]3O[C@@H]5CO[C@@H](C)O[C@H]5[C@H](O)[C@H]3O)[C@H]3COC(=O)[C@H]23)OCO4)cc(OC)c1O` [ETOPOSIDE] gave an inhibition in [4] of 28.9%. In addition, the IC50 in assay [5] was found to be 1.89 µM; in assay [6], 1.3 µM; in assay [7] it was 1.09 µM; in [8], 2.41 µM; in [9], 1.29 µM.

With `Cc1ccsc1-c1cc(-c2ccoc2)cc(-c2ccc(Cl)cc2)n1`, the inhibition turned out to be 85.9% in [1], 10.6% in assay [2], 33.8% in assay [3] and 8.1% in [4]. The IC50 in [5] stood at 20.3 µM; in assay [6], 20.1 µM; in assay [7], 2.99 µM; in [8], 19.6 µM; in [9], 17.4 µM.

Regarding `Clc1ccc(-c2cc(-c3ccoc3)cc(-c3cccnc3)n2)s1`, the inhibition in assay [1] came to 2%; in assay [3], 60.8%; in assay [4] it was 40.9%. For the same compound, in assay [2], the inhibition result was “inactive”. Moreover, the half-maximal inhibitory concentration (IC50) in assay [5] is 3.48 µM; in assay [6], 18.5 µM; in [7], 0.72 µM; in assay [8], 18.7 µM; in [9] it was 20 µM.

For `Cc1ccsc1-c1cc(-c2ccc(Cl)o2)cc(-c2ccco2)n1`, the values for the inhibition in assay [1], in [3] and in assay [4] were 7.8%, 61.1% and 30.7%, respectively. In [2], the inhibition entry is “inactive”. Further, the IC50 in [5] stood at 5.57 µM; in [6] it was 27.3 µM; in assay [7], 26.3 µM; in [8], 10.6 µM; in assay [9] it was 22.2 µM.

As for `Clc1cccc(-c2cc(-c3ccoc3)cc(-c3ccc(Cl)s3)n2)c1`, the figures for the inhibition in assay [1], in [3] and in assay [4] were 2.1%, 54% and 50.6%, respectively. Besides, the inhibition result in assay [2] was “inactive”. In addition, the IC50 in [5] was 2.92 µM; in assay [6], 23 µM; in [7], 0.95 µM; in assay [8], 22.1 µM; in [9] it was 23.7 µM.

`Clc1cccc(-c2cc(-c3ccc(Cl)o3)cc(-c3ccc(Cl)s3)n2)c1`: the inhibition came out at 13.3% in assay [1], 53.8% in assay [3] and 40.7% in [4]. In assay [2], the inhibition result was “inactive”. Further, the 50% inhibitory concentration (IC50) was 15.1 µM in assay [5]; 21.6 µM in assay [6]; greater than 50 µM in assay [7]; 19.6 µM in [8]; 25.2 µM in assay [9].

As for `Cc1cccc(-c2cc(-c3ccoc3)cc(-c3ccc(Cl)s3)n2)c1`, the inhibition turned out to be 2.6% in assay [1], 50.2% in assay [3] and 37.6% in assay [4]. In assay [2], the inhibition entry was “inactive”. Moreover, the IC50 amounted to 3.99 µM in assay [5]; 20.3 µM in [6]; 0.88 µM in assay [7]; 13.7 µM in assay [8]; 23.6 µM in [9].

With `Cc1ccsc1-c1cc(-c2ccco2)cc(-c2ccccc2Cl)n1`, the inhibition amounted to 2% in [1], 33.2% in assay [3] and 3.5% in assay [4]. Also, the inhibition result in [2] was “inactive”. Also, the half-inhibitory concentration (IC50) in assay [5] was 14.2 µM; in assay [6], 29.9 µM; in assay [7], 0.54 µM; in [8], 25.4 µM; in [9], 24 µM.

For `CC[C@@]1(O)C(=O)OCc2c1cc1n(c2=O)Cc2cc3ccccc3nc2-1` [CAMPTOTHECIN], the results for the IC50 in assay [5], in [6] and in [7] were 0.06 µM, 0.66 µM and 0.76 µM, respectively.

Turning to `Clc1ccc(-c2cc(-c3ccoc3)cc(-c3ccco3)n2)s1`, the inhibition in assay [1] was determined as 9.6%; in assay [3] it was 49.1%; in assay [4], 48.6%. For the same compound, the inhibition result in assay [2] was “inactive”. The 50% inhibitory concentration (IC50) was 4.74 µM in assay [5]; 17.2 µM in assay [6]; 1.28 µM in [7]; 16.2 µM in [8]; 22.7 µM in [9].

`Clc1ccc(-c2cc(-c3ccco3)cc(-c3ccc(Cl)s3)n2)cc1`: the inhibition was 53.1% in assay [1], 42.9% in [2], 53.3% in assay [3] and 48.4% in [4]. In addition, the 50% inhibitory concentration (IC50) was determined as 1.52 µM in assay [5]; 14.8 µM in [6]; 1.08 µM in assay [7]; 10.5 µM in [8]; 17 µM in [9].

`Cc1ccsc1-c1cc(-c2ccc(Cl)o2)cc(-c2ccc(Cl)cc2)n1`: the results for the inhibition in assay [1], in assay [3] and in assay [4] were 5.1%, 59.8% and 40.4%, respectively. Further, the inhibition result in assay [2] is “inactive”. The IC50 in [5] came out at 15.3 µM; in assay [6], 21.9 µM; in assay [7], 30.3 µM; in [8] it was 15.6 µM; in assay [9], 29.3 µM.

`Clc1ccc(-c2cc(-c3ccco3)nc(-c3ccc(Cl)s3)c2)o1`: the inhibition in [1] turned out to be 23.1%; in assay [3], 53.8%; in [4], 39.9%. Also, in assay [2], the inhibition entry is “inactive”. Further, the IC50 was 16.9 µM in assay [5]; 27.7 µM in assay [6]; greater than 50 µM in [7]; 22.5 µM in assay [8]; greater than 50 µM in assay [9].

For the compound `COc1cccc2c1C(=O)c1c(O)c3c(c(O)c1C2=O)C[C@@](O)(C(=O)CO)C[C@@H]3O[C@H]1C[C@H](N)[C@H](O)[C@H](C)O1` [DOXORUBICIN HYDROCHLORIDE], the figures for the IC50 in assay [6], in assay [7] and in [8] were 1.5 µM, 2.12 µM and 2.5 µM, respectively.
